Laboratory results: ChEMBL document CHEMBL2417506, “Synthesis and antiprotozoal activity of original porphyrin precursors and derivatives” (Eur J Med Chem, 2013)
The source made the active and inactive calls. The rule behind the calls is not given here.

What was measured:
[1] = Cytotoxicity against Swiss mouse peritoneal macrophages at 20 uM after 5 days by MTT assay; format: cell-based, Peritoneal macrophage cell
How it was run: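 Thioglycolate-elicited peritoneal macrophages from female Swiss mice, 5 × 10^4/well in RPMI 1640 with 10% FCS, 25 mM Hepes and 2 mM L-glutamine. Washed at 4 h to remove fibroblasts. Drug-containing medium added at 48 h, stopped at day 5. Viability read by MTT.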

[2] = test system: Trypanosoma brucei brucei; experiment: Trypanocidal activity against Trypanosoma brucei brucei by drug incubation infectivity test; format: functional; conditions: read-out: MEC
Leishmania donovani [3] = experiment: Antileishmanial activity against amastigotes forms of Leishmania donovani MHOM/ET/67/HU3 infected in Swiss mouse peritoneal macrophages at 20 uM after 5 days; format: functional, organism-based
How it was run: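 Peritoneal macrophages from female Swiss mice (18–20 g) infected after 24 h with stationary-phase L. donovani promastigotes at 10 parasites per macrophage. Free promastigotes removed at 18 h, then amastigotes treated. Medium with drug renewed at 48 h, stopped at day 5. Percentage of infected macrophages scored microscopically after Giemsa staining. Run in triplicate.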

Leishmania donovani [4] = experiment: Antileishmanial activity against promastigote forms of Leishmania donovani MHOM/ET/67/HU3 after 3 days by MTT assay; format: functional, organism-based; conditions: MHOM/ET/67/HU3, 72 h
How it was run: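 Log-phase promastigotes at 10^6 cells/mL in supplemented M-199. Serial dilutions gave final concentrations of 100 µM to 50 nM, in triplicate. Incubated 3 days at 27 °C, dark, 5% CO2. Viability read by MTT reduction, with Triton X100/HCl lysis and absorbance at 570 nm. IC50 ± SD.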

Plasmodium falciparum = experiment: Antimalarial activity against Plasmodium falciparum 3D7 infected in human O positive erythrocytes assessed as reduction of parasite growth after 24 to 44 hrs by Giemsa staining; format: functional, organism-based
How it was run: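 Sorbitol-synchronized ring-stage 3D7 parasites in O+ erythrocytes (5% v/v suspension, 0.5% parasitemia) exposed to compounds from DMSO stock for 44 h at 37 °C. Growth measured by pLDH ELISA after freeze-thaw hemolysis and by Giemsa thin smears at 24 and 44 h, counting at least 5000 erythrocytes. Expressed as % reduction against medium-only control.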

Mus musculus [5] = experiment: Toxicity in chloroquine-sensitive Plasmodium berghei NK-173 infected Swiss albino mouse assessed as mortality at 51.5 mg/kg, ip administered 4 times per day for 3 days measured up to 4 days; format: organism-based; set-up: dose 51.5 mg/kg, route intraperitoneal; conditions: in vivo
How it was run: (§1)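 Female Swiss albino mice (18–20 g) were infected i.v. on day 0 with 10^6 parasitized RBC in 0.2 ml PBS from a donor mouse, in groups of 10. Dosing was i.p. over days 0–3 and stopped if toxicity appeared. Chloroquine control was 100 µmoles/kg. Giemsa tail smears and RBC counts were taken on days 4, 7, 8, 9, 10 and 14. Mice were followed for deaths.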

Plasmodium berghei [6] = experiment: Antimalarial activity against chloroquine-sensitive Plasmodium berghei NK-173 infected in Swiss albino mouse assessed as quantal survival at 51.5 mg/kg, ip administered 4 times per day for 3 days measured on day 14; format: functional, organism-based; set-up: dose 51.5 mg/kg; how it was run: as §1
Plasmodium berghei [7] = experiment: Antimalarial activity against chloroquine-sensitive Plasmodium berghei NK-173 infected in Swiss albino mouse assessed as quantal survival at 51.5 mg/kg, ip administered 4 times per day for 3 days measured on day 10; format: functional, organism-based; set-up: dose 51.5 mg/kg; how it was run: as §1
Plasmodium berghei [8] = experiment: Antimalarial activity against chloroquine-sensitive Plasmodium berghei NK-173 infected in Swiss albino mouse assessed as quantal survival at 51.5 mg/kg, ip administered 4 times per day for 3 days measured on day 9; format: functional, organism-based; set-up: dose 51.5 mg/kg; how it was run: as §1
Plasmodium berghei [9] = experiment: Antimalarial activity against chloroquine-sensitive Plasmodium berghei NK-173 infected in Swiss albino mouse assessed as quantal survival at 51.5 mg/kg, ip administered 4 times per day for 3 days measured on day 8; format: functional, organism-based; set-up: dose 51.5 mg/kg; how it was run: as §1
Plasmodium berghei [10] = experiment: Antimalarial activity against chloroquine-sensitive Plasmodium berghei NK-173 infected in Swiss albino mouse assessed as quantal survival at 51.5 mg/kg, ip administered 4 times per day for 3 days measured on day 7; format: functional, organism-based; set-up: dose 51.5 mg/kg; how it was run: as §1
Plasmodium berghei [11] = experiment: Antimalarial activity against chloroquine-sensitive Plasmodium berghei NK-173 infected in Swiss albino mouse assessed as reduction parasitemia at 51.5 mg/kg, ip treated […] by Giemsa staining relative to control; format: functional; set-up: scale not given: the % may be the effect or the level left; conditions: route intraperitoneal
How it was run: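 Four-day Peters test in female Swiss albino mice (18–20 g), groups of 10. Infected i.v. on day 0 with 10^6 parasitized RBC in 0.2 ml PBS, then dosed i.p. on days 0–3, stopped if toxicity appeared. Parasitemia read from Giemsa-stained tail-blood smears and reported as % reduction at day 4.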

Plasmodium berghei [12] = experiment: Antimalarial activity against chloroquine-sensitive Plasmodium berghei NK-173 infected in Swiss albino mouse assessed as host survival at 51.5 mg/kg, ip administered 4 times per day for 3 days measured on day 30; format: functional; conditions: NK-173, ip, route intraperitoneal; how it was run: as §1
Mus musculus [13] = experiment: Toxicity in chloroquine-sensitive Plasmodium berghei NK-173 infected Swiss albino mouse assessed as mortality at 100 mg/kg, ip administered 4 times per day for 3 days measured up to 4 days; format: organism-based; set-up: dose 100 mg/kg, route intraperitoneal; conditions: in vivo; how it was run: as §1
Plasmodium berghei [14] = experiment: Antimalarial activity against chloroquine-sensitive Plasmodium berghei NK-173 infected in Swiss albino mouse assessed as quantal survival at 100 mg/kg, ip administered 4 times per day for 3 days measured on day 14; format: functional, organism-based; set-up: dose 100 mg/kg; how it was run: as §1
Plasmodium berghei [15] = experiment: Antimalarial activity against chloroquine-sensitive Plasmodium berghei NK-173 infected in Swiss albino mouse assessed as quantal survival at 100 mg/kg, ip administered 4 times per day for 3 days measured on day 10; format: functional, organism-based; set-up: dose 100 mg/kg; how it was run: as §1
Plasmodium berghei [16] = experiment: Antimalarial activity against chloroquine-sensitive Plasmodium berghei NK-173 infected in Swiss albino mouse assessed as quantal survival at 100 mg/kg, ip administered 4 times per day for 3 days measured on day 8; format: functional, organism-based; set-up: dose 100 mg/kg; how it was run: as §1
Plasmodium berghei [17] = experiment: Antimalarial activity against chloroquine-sensitive Plasmodium berghei NK-173 infected in Swiss albino mouse assessed as quantal survival at 100 mg/kg, ip administered 4 times per day for 3 days measured on day 7; format: functional, organism-based; set-up: dose 100 mg/kg; how it was run: as §1
Plasmodium berghei [18] = experiment: Antimalarial activity against chloroquine-sensitive Plasmodium berghei NK-173 infected in Swiss albino mouse assessed as host survival at 100 mg/kg, ip administered 4 times per day for 3 days measured on day 30; format: functional; conditions: NK-173, ip, route intraperitoneal; how it was run: as §1

| Structure (SMILES) | CC50 at 120 h [1] [µM] | minimal effective concentration [2] [µM] | Activity (Leishmania donovani [3]) | IC50 (Leishmania donovani [4]) [µM] | other results |
| --- | --- | --- | --- | --- | --- |
| Fc1c(F)c(F)c(C(c2ccc[nH]2)c2ccc[nH]2)c(F)c1F | > 100 | > 100 | inactive | 44.1 | – |
| O=C1CCC(C(O)(c2ccccc2)c2ccccc2)N1c1c2nc(c(-c3ccccc3)c3ccc([nH]3)c(N3C(=O)CCC3C(O)(c3ccccc3)c3ccccc3)c3nc(c(-c4ccccc4)c4ccc1[nH]4)C=C3)C=C2 (centres undefined) | > 100 | 50 | inactive | 53 | – |
| O=C1CCCN1c1c2nc(c(-c3ccccc3)c3ccc([nH]3)c(N3CCCC3=O)c3nc(c(-c4ccccc4)c4ccc1[nH]4)C=C3)C=C2 | > 100 | > 100 | inactive | ≥ 100 | – |
| O=Cc1c2nc(c(-c3cccc(Br)c3)c3ccc(cc4nc(c(-c5cccc(Br)c5)c5ccc1[nH]5)C=C4)[nH]3)C=C2 | > 100 | > 100 | inactive | ≥ 100 | IC50 (Plasmodium falciparum): > 20 µM |
| Brc1c2nc(c(-c3ccccc3)c3ccc([nH]3)c(Br)c3nc(c(-c4ccccc4)c4ccc1[nH]4)C=C3)C=C2 | > 100 | > 100 | inactive | ≥ 100 | IC50 (Plasmodium falciparum): 0.2 µM |
| Brc1ccccc1/C(=C1\C=CC=N1)c1ccc[nH]1 | > 100 | 50 | inactive | 5.38 | – |
| C1=C/C(=C(\c2ccccc2)c2ccc[nH]2)N=C1 | > 100 | 25 | inactive | 5.23 | – |
| C1=Cc2nc1cc1ccc([nH]1)c(-c1ccccc1)c1nc(cc3ccc([nH]3)c2-c2ccccc2)C=C1 | > 100 | > 100 | inactive | ≥ 100 | IC50 (Plasmodium falciparum): > 20 µM |
| CCN(CC)CCCC(C)Nc1ccnc2cc(Cl)ccc12 (centres undefined) [CHLOROQUINE] | – | – | – | – | Activity (Mus musculus [5]): Non-toxic; Survival (Plasmodium berghei [6]): Active; Survival (Plasmodium berghei [7]): Active; Survival (Plasmodium berghei [8]): Active; Survival (Plasmodium berghei [9]): Active; Survival (Plasmodium berghei [10]): Active; Activity (Plasmodium berghei [11]): 100%; survival at 51.5 mg/kg (Plasmodium berghei [12]): 100% |
| Clc1cccc(Cl)c1/C(=C1\C=CC=N1)c1ccc[nH]1 | > 100 | 12.5 | inactive | 5.55 | – |
| COC(=O)[C@@H]1CCC(=O)N1c1c2nc(c(-c3cc(OC)c(OC)c(OC)c3)c3ccc(cc4nc(c(-c5cc(OC)c(OC)c(OC)c5)c5ccc1[nH]5)C=C4)[nH]3)C=C2 | > 100 | – | inactive | ≥ 100 | – |
| COc1cc(C(c2ccc[nH]2)c2ccc[nH]2)cc(OC)c1OC | > 100 | 100 | inactive | ≥ 100 | – |
| N=C(N)c1ccc(OCCCCCOc2ccc(C(=N)N)cc2)cc1 [PENTAMIDINE] | 26.3 | 5 | – | 3.1 | – |
| COC(=O)[C@@H]1CCC(=O)N1c1c2nc(c(-c3cc(OC)c(OC)c(OC)c3)c3ccc([nH]3)c(N3C(=O)CC[C@H]3C(=O)OC)c3nc(c(-c4cc(OC)c(OC)c(OC)c4)c4ccc1[nH]4)C=C3)C=C2 | > 100 | 100 | inactive | ≥ 100 | – |
| COc1cc(/C(=C2\C=CC=N2)c2ccc[nH]2)cc(OC)c1OC | > 100 | 25 | inactive | 4.71 | – |
| O=Cc1c2nc(c(-c3ccccc3)c3ccc(cc4nc(c(-c5ccccc5)c5ccc1[nH]5)C=C4)[nH]3)C=C2 | > 100 | > 100 | inactive | ≥ 100 | IC50 (Plasmodium falciparum): > 20 µM |
| c1ccc(C(c2ccc[nH]2)c2ccc[nH]2)cc1 | > 100 | > 100 | inactive | ≥ 100 | – |
| Brc1ccccc1C(c1ccc[nH]1)c1ccc[nH]1 | > 100 | > 100 | inactive | 44.7 | – |
| O=C1CCCN1c1c2nc(c(-c3ccccc3)c3ccc([nH]3)c(Br)c3nc(c(-c4ccccc4)c4ccc1[nH]4)C=C3)C=C2 | > 100 | 6.25 | inactive | 6.37 | – |
| O=C1CC[C@@H](C(=O)O)N1 [PIDOLIC ACID] | – | – | – | – | Activity (Mus musculus [13]): Non-toxic; Survival (Plasmodium berghei [14]): inactive; Survival (Plasmodium berghei [15]): inactive; Survival (Plasmodium berghei [16]): Active; Survival (Plasmodium berghei [17]): Active; survival at 100 mg/kg (Plasmodium berghei [18]): 0% |
| Fc1c(F)c(F)c(/C(=C2\C=CC=N2)c2ccc[nH]2)c(F)c1F | > 100 | 12.5 | inactive | 3.61 | – |
| CCCCCCCCCCCCCCCCOP(=O)([O-])OCC[N+](C)(C)C [MILTEFOSINE] | 15.8 | – | – | 4.26 | – |
| COc1cc(-c2c3nc(cc4ccc([nH]4)c(-c4cc(OC)c(OC)c(OC)c4)c4nc(cc5ccc2[nH]5)C=C4)C=C3)cc(OC)c1OC | > 100 | > 100 | inactive | ≥ 100 | IC50 (Plasmodium falciparum): > 20 µM |
